pIC50: −log10 of the molar value. A value given as a limit tells only on which side of the number the result lay.

For the experiment, the system named is A2780. As to the kind of experiment: Concentration required to inhibit 50% growth of A2780 human ovarian cancer cells. It is filed as functional, cell-based. Put shortly:
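A2780 cells kept at 37 °C, 5% CO2, seeded at 1 × 10^4 cells per well, grown 72 h, then exposed for 24 h to complexes freshly dissolved in deionized water and diluted in RPMI to final 0.1, 1, 10 and 100 µM, in duplicate. Drug medium removed, cells washed with PBS, regrown in fresh medium and counted on day 7 by Coulter counter.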
As usually defined, the pIC50 is the negative decadic logarithm of the IC50, by convention in mol/L. A low value points to a high IC50. As to [(nu6-p-cymene)RuBr(CH3CN)2]PF6, the negative logarithm of the IC50 (pIC50) is less than 3.82.
[(nu6-p-cymene)RuI(ethylenediamine)]PF6 gave a pIC50 of 5.10.
Next, [(nu6-p-cymene)RuCl2(isonicotinamide)]: less than 3.82; “[(nu6-C6H5CO2CH3)RuCl(ethylenediamine)]PF6”: 4.26; “[(nu6-p-cymene)RuCl(ethylenediamine)]PF6”: 5.05.
Next, [(nu6-C6H6)RuI(ethylenediamine)]PF6: 4.70.
Consider CISPLATIN, for which the negative-log IC50 (pIC50) is 6.30.
For the substance [(nu6-C6H6)RuCl(ethylenediamine)]PF6, the pIC50 was 4.77.
With “[(nu6-C6H5C6H5)RuCl(N-ethylethylenediamine)]PF6”, the negative logarithm of the IC50 (pIC50) is 5.22.
CARBOPLATIN had a pIC50 of 5.22.
